From ChEMBL document CHEMBL4725356, “Discovery of IACS-9439, a Potent, Exquisitely Selective, and Orally Bioavailable Inhibitor of CSF1R” (J Med Chem, 2020)

Legend:
[1] = Oral bioavailability in Beagle dog at 3 mg/kg and measured up to 24 hrs by LC-MS/MS analysis; format: ADME, organism-based, Canis lupus familiaris; settings: in vivo
In short: (§1)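 Each species was dosed IV at 0.3 mg/kg and PO as follows: mouse 10 mg/kg, rat 3, dog 3, monkey 1. Plasma PK parameters derived were CL, Vss, IV half-life and oral bioavailability (F%).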

[2] = Volume of distribution at steady state in Sprague-Dawley rat at 0.3 mg/kg, iv or 3 mg/kg, po and measured up to 24 hrs by LC-MS/MS analysis; format: ADME, organism-based; settings: in vivo, read-out: Vdss; in short: as §1
[3] = Volume of distribution at steady state in CD-1 mouse at 0.3 mg/kg, iv or 10 mg/kg, po and measured up to 24 hrs by LC-MS/MS analysis; format: ADME, organism-based; settings: in vivo, read-out: Vdss; in short: as §1
[4] = Oral bioavailability in CD-1 mouse at 10 mg/kg and measured up to 24 hrs by LC-MS/MS analysis; format: ADME, organism-based; settings: in vivo; in short: as §1
[5] = Oral bioavailability in Sprague-Dawley rat at 3 mg/kg and measured up to 24 hrs by LC-MS/MS analysis; format: ADME, organism-based; settings: in vivo; in short: as §1
[6] = Volume of distribution at steady state in cynomolgus monkey at 0.3 mg/kg, iv or 1 mg/kg, po and measured up to 24 hrs by LC-MS/MS analysis; format: ADME, organism-based, Macaca fascicularis; settings: in vivo, read-out: Vdss; in short: as §1
[7] = Oral bioavailability in cynomolgus monkey at 1 mg/kg and measured up to 24 hrs by LC-MS/MS analysis; format: ADME, organism-based, Macaca fascicularis; settings: in vivo; in short: as §1
[8] = Volume of distribution at steady state in Beagle dog at 0.3 mg/kg, iv or 3 mg/kg, po and measured up to 24 hrs by LC-MS/MS analysis; format: ADME, organism-based, Canis lupus familiaris; settings: in vivo, read-out: Vdss; in short: as §1

Row | bioavailability [1] [%] | Vd [2] [L/kg] | Vd [3] [L/kg] | bioavailability [4] [%] | bioavailability [5] [%] | Vd [6] [L/kg] | bioavailability [7] [%] | Vd [8] [L/kg] | SMILES
1 | 37 | 3.4 | 1 | 100 | 81 | 0.45 | 21 | 3 | COc1cc(OCc2ccnc(Nc3cnn(C)c3)n2)cc2sc(N[C@H]3CCCC[C@@H]3O)nc12
2 | 34 | 0.75 | 1.8 | > 90 | 67 | 0.6 | 72 | 1.3 | Nc1nccc(COc2ccc3nc(N[C@@H]4CCCC[C@H]4O)sc3c2)c1Cl
